Activity calls are given as the source filed them. No cut-off for these calls is given here.
How the values were obtained:
Pseudomonas aeruginosa [1] = test: Inhibition of Pseudomonas aeruginosa PA14 biofilm formation after 24 hrs by crystal violet reporter assay; type: functional, organism-based; details: PA14, 24 h
Summary of the method: (§1)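 Biofilm formation measured by crystal violet reporter assay. Each compound was first screened at 100 µM. Compounds giving >95% inhibition then went to dose-response studies to derive IC50. Values are means of three or more experiments.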

Pseudomonas aeruginosa [2] = test: Dispersion of Pseudomonas aeruginosa PA14 established biofilm at 100 uM after 24 hrs by crystal violet reporter assay; type: functional, organism-based
Escherichia coli [3] = test: Inhibition of Escherichia coli biofilm formation after 24 hrs by crystal violet reporter assay; type: functional, organism-based; summary of the method: as §1
Escherichia coli [4] = test: Inhibition of Escherichia coli biofilm formation at 100 uM after 24 hrs by crystal violet reporter assay; type: functional; summary of the method: as §1
Pseudomonas aeruginosa [5] = test: Inhibition of Pseudomonas aeruginosa PA14 biofilm formation at 100 uM after 24 hrs by crystal violet reporter assay; type: functional; details: PA14, 24 h; summary of the method: as §1
Acinetobacter baumannii [6] = test: Inhibition of Acinetobacter baumannii biofilm formation at 100 uM after 24 hrs by crystal violet reporter assay; type: functional; summary of the method: as §1
Escherichia coli [7] = test: Dispersion of Escherichia coli established biofilm at 50 uM after 24 hrs by crystal violet reporter assay; type: functional
Acinetobacter baumannii [8] = test: Inhibition of Acinetobacter baumannii biofilm formation after 24 hrs by crystal violet reporter assay; type: functional, organism-based; summary of the method: as §1
Acinetobacter baumannii [9] = test: Dispersion of Acinetobacter baumannii established biofilm at 100 uM after 24 hrs by crystal violet reporter assay; type: functional
Escherichia coli [10] = test: Toxicity in Escherichia coli assessed as inhibition of planktonic growth at IC50 concentration measured up to 24 hrs; type: organism-based; details: in vivo

In the case of `CCCCCCC(=O)Nc1cccc(-c2cnc(N)[nH]2)c1`, the IC50 (Pseudomonas aeruginosa [1]) is reported as 39.4 µM and the Activity (Pseudomonas aeruginosa [2]) is reported as “inactive”.
In the case of `CCCCCc1ccc(C(=O)Nc2ccc(-c3cnc(N)[nH]3)cc2)cc1`, the IC50 (Escherichia coli [3]) is reported as 39.4 µM and the Activity (Pseudomonas aeruginosa [2]) is reported as “inactive”.
`Nc1ncc(-c2ccc(-n3cc(-c4cc(F)cc(F)c4)nn3)cc2)[nH]1` was tested, and the inhibition at 100 µM (Escherichia coli [4]) was 35%, the inhibition at 100 µM (Pseudomonas aeruginosa [5]) was less than 5% and the inhibition at 100 µM (Acinetobacter baumannii [6]) was 21%.
With `Cl.Nc1ncc(-c2ccc(NC(=O)/C=C/c3ccccc3)cc2)[nH]1` the IC50 (Escherichia coli [3]) was 16.3 µM, the Activity (Escherichia coli [7]) was 67% and the Activity (Pseudomonas aeruginosa [2]) was “inactive”.
With `CCCCCCC(=O)Nc1ccc(-c2cnc(N)[nH]2)cc1` the IC50 (Pseudomonas aeruginosa [1]) was 16.8 µM and the Activity (Pseudomonas aeruginosa [2]) was “inactive”.
With `Nc1ncc(-c2cccc(NC(=O)CCC3CCCC3)c2)[nH]1` the IC50 (Escherichia coli [3]) was 47 µM and the Activity (Pseudomonas aeruginosa [2]) was “inactive”.
`Nc1ncc(-c2cccc(NC(=O)C34CC5CC(CC(C5)C3)C4)c2)[nH]1` was tested, and the IC50 (Escherichia coli [3]) was 43.4 µM and the Activity (Pseudomonas aeruginosa [2]) was “inactive”.
For `Nc1ncc(-c2cccc(NC(=O)c3cc(F)cc(F)c3)c2)[nH]1`, the inhibition at 100 µM (Escherichia coli [4]) was 64%, the inhibition at 100 µM (Pseudomonas aeruginosa [5]) was less than 5% and the Activity (Pseudomonas aeruginosa [2]) was “inactive”.
With `CCCCCCCCCC(=O)Nc1ccccc1-c1cnc(N)[nH]1.Cl` the IC50 (Acinetobacter baumannii [8]) was 43 µM, the Activity (Acinetobacter baumannii [9]) was 40% and the Activity (Pseudomonas aeruginosa [2]) was “inactive”.
For `Nc1ncc(-c2ccccc2NC(=O)c2cc(F)cc(F)c2)[nH]1`, the inhibition at 100 µM (Escherichia coli [4]) was less than 5%, the inhibition at 100 µM (Pseudomonas aeruginosa [5]) was less than 5% and the Activity (Pseudomonas aeruginosa [2]) was “inactive”.
For `Cl.Nc1ncc(-c2ccc(NC(=O)c3cc(F)cc(F)c3)cc2)[nH]1`, the IC50 (Escherichia coli [3]) was 5.2 µM, the IC50 (Pseudomonas aeruginosa [1]) was 27.6 µM and the Activity (Escherichia coli [7]) was 51%. The Activity (Pseudomonas aeruginosa [2]) was “inactive” and the Activity (Escherichia coli [10]) was “Non-toxic”.
For `CCCCCc1ccc(C(=O)Nc2cccc(-c3cnc(N)[nH]3)c2)cc1`, the IC50 (Escherichia coli [3]) was 16.5 µM and the Activity (Pseudomonas aeruginosa [2]) was “inactive”.
